Published values from different studies.
Each line is one published result; the experiments were not run side by side.
Target: Activated CDC42 kinase 1 (TNK2, Homo sapiens, UniProt Q07912)

Cc1sc(C(=O)NC2COC2)cc1-n1cc(NC(=O)Nc2c(F)cccc2Cl)cn1  remaining activity (enzyme activity; inhibitor; 10 µM): 106%
O=C(NCc1ncc(C(F)(F)F)cc1Cl)c1ccc2c(c1)C1(CCS(=O)(=O)CC1)[C@@H](C1CC1)N2S(=O)(=O)c1ccc(F)cc1  remaining binding (cell-free assay; competition with immobilised ligand; 1 µM): 84%
Cc1ccc(C(=O)Nc2ccc(CN3CCN(C)CC3)c(C(F)(F)F)c2)cc1C#Cc1cnc2cccnn12  remaining activity (enzyme activity; inhibitor; 23.5 nM): 100%
CCCCNc1ncc2c(-c3ccc(F)cc3)nn(C[C@H]3CC[C@H](N)CC3)c2n1  inhibition (target engagement in cells; inhibitor; chemoproteomics; 20 mM): 71.4%
Cc1noc([C@H]2C[C@@H](c3ccc(C(F)(F)F)cc3)CN(C(=O)N3CCS(=O)(=O)C3)C2)n1  remaining binding (cell-free assay; competition with immobilised ligand; 1 µM): 100%
COc1cc2nccc(Oc3ccc(NC(=O)c4c5n(n(-c6ccc(F)cc6)c4=O)CCCC5)cc3)c2cc1OC  inhibition (enzyme activity; inhibitor; 0.1 µM): 6%
CC(C)(C)c1nc(-c2cccc(NS(=O)(=O)c3c(F)cccc3F)c2F)c(-c2ccnc(N)n2)s1  remaining activity (enzyme activity; inhibitor; radiometric; 1 µM): 29%
O=C1NC(=O)c2cc(Nc3ccc(F)cc3)c(Nc3ccc(F)cc3)cc21  remaining signal (cell-free assay; 0.5 µM): 93.2%
CN(c1ccnc(CNc2nc(Nc3ccc4c(c3)CC(=O)N4)ncc2C(F)(F)F)n1)S(C)(=O)=O  remaining binding (cell-free assay; competition with immobilised ligand; 1 µM): 86%
CCN(CC)c1ccc(C2=NNC(=O)CC2C)cc1[N+](=O)[O-] (centres unmarked)  remaining activity (enzyme activity; inhibitor; 10 µM): 94%
O=C(Nc1cnn(-c2csc(C(=O)NC3COC3)c2)c1)Nc1c(F)cccc1Cl  remaining activity (enzyme activity; inhibitor; 5 µM): 94.6%
Nc1ncnc2occ(-c3ccc(NC(=O)Nc4cc(C(F)(F)F)ccc4F)cc3)c12  remaining signal (cell-free assay; inhibitor; 20 µM): 13%
Cc1cc(NC(=O)c2cccc3cc(-c4cccc5[nH]nc(N)c45)ccc23)ccc1F  activity vs control (enzyme activity; inhibitor; 0.1 µM): 107%
C[C@@H]1CN(c2cc(-c3nn(C)c4ccc(OC5(C)CC5)cc34)ncn2)C[C@H](C)O1  remaining binding (cell-free assay; competition with immobilised ligand; 1 µM): 96%
c1ccc(CNc2nc(N3CCOc4ccccc43)nc3c2CCCC3)cc1  inhibition (target engagement in cells; inhibitor; chemoproteomics; 20 mM): -11.3%
CS(=O)(=O)CCNCc1ccc(-c2ccc3ncnc(Nc4ccc(OCc5cccc(F)c5)c(Cl)c4)c3c2)o1  remaining signal (cell-free assay; 0.5 µM): 97.5%
COc1ccc2cc(OCC3(C(=O)O)CN(C(=O)c4ccc(F)cc4)C3)ccc2c1  remaining binding (cell-free assay; competition with immobilised ligand; 1 µM): 100%
